Bioassay records from PubChem BioAssay.
LYPLA1 inh: LYPLA1 inhibitors, primary screen, counter-screen for PME1 inhibitor project, biochemical, fluorescence polarization, FP-Rh probe ABPP | recombinant LYPLA1 | inhibition, % at 5.9 µM | hit rate 0.16% among 320,000 | AID 2174, 2009;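 active means inhibition above the mean of all tested compounds plus 3 SD, set per campaign, cut at about 14% in these data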;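 further: inhibitors block serine hydrolase probe labeling of LYPLA1 so polarization falls; 0% = enzyme with DMSO and 100% = wells lacking LYPLA1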
Target sequence (O75608 whole entry, looked up): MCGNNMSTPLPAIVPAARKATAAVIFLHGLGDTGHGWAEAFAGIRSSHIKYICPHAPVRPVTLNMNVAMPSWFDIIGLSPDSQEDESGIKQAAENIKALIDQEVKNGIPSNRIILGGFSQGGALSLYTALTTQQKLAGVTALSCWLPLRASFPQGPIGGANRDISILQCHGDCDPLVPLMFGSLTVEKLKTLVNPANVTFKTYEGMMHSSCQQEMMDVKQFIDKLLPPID
PME-1 inh: PME-1 inhibitors via competitive probe labeling, primary screen, biochemical, fluorescence polarization, FP-Rh probe, HTS; Protein phosphatase methylesterase 1 (Homo sapiens), Q9Y570; recombinant PME-1; inhibition, % at 5.9 µM; hit rate 0.53% among 320,000;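 active means inhibition above the campaign mean of all compounds plus 3 SD, cut at about 26% in these data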;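 further: competitive labeling of PME-1 active site by serine hydrolase directed probe; 0% = PME-1 with DMSO and 100% = wells lacking PME-1 enzyme; inhibitors block probe labeling so polarization falls and inhibition rises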
Target sequence (Q9Y570 whole entry, looked up): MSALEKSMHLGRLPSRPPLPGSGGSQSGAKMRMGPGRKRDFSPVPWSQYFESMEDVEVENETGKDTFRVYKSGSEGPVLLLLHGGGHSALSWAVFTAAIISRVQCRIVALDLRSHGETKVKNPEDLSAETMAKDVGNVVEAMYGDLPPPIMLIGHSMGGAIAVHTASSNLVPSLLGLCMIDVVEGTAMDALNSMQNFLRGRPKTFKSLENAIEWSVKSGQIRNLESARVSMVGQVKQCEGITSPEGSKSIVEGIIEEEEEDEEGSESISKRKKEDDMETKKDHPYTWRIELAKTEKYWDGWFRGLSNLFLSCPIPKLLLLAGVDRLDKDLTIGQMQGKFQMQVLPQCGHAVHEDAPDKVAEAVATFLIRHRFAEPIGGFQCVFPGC
LYPLA2 inh: LYPLA2 inhibitors, primary screen, counter-screen for PME1 inhibitor project, biochemical, fluorescence polarization, FP-Rh probe ABPP; Acyl-protein thioesterase 2 (Homo sapiens), O95372; recombinant LYPLA2; inhibition, % at 5.9 µM; hit rate 0.38% among 320,000; AID 2177, 2009;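 active means inhibition above the screen-wide mean plus 3 SD, limit set per campaign, cut at about 26% in these data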;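 further: 0% = LYPLA2 with DMSO and 100% = wells lacking LYPLA2 enzyme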
RBBP9 inhibitor: human RBBP9 inhibitors, primary screen, biochemical, fluorescence polarization, FP-Rh probe, HTS; Serine hydrolase RBBP9 (Homo sapiens), O75884; inhibition, % at 7.94 µM; hit rate 0.2% among 220,000; recombinant RBBP9;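 active means inhibition above the campaign mean of all tested compounds plus 3 SD, cut at about 14% in these data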;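 further: plate controls were DMSO wells with RBBP9 for no effect and wells lacking RBBP9 protein for full effect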
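Controls: DMSO-treated enzyme wells and wells lacking RBBP9 | Material: RBBP9 protein | Technique: Fluorescence polarization | Replication: Single well per compound, no replicates | Buffer or medium: Tris-NaCl-Pluronic buffer, pH 8.0 | Timing: 30 min compound preincubation, 45 min probe labeling, 25 °C | Read-out basis: Percent inhibition from mP, scaled between DMSO and no-protein wells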
PAD4 inh: human PAD4 inhibitors, primary screen, biochemical, fluorescence polarization, 1536-well format. Protein-arginine deiminase type-4 (Homo sapiens), Q9UM07. recombinant PAD4, RCA probe fluorescence polarization. inhibition, % at 6.36 µM. hit rate 0.41% among 330,000. AID 485272, 2010;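 active means percent inhibition above a cutoff equal to the mean of all tested compounds plus 3 SD, cut at about 15% in these data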;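 further: 0% = PAD4 with RCA probe and DMSO and 100% = probe without PAD4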
Fam108B counter: mouse Fam108B serine hydrolase inhibitors, primary screen, counter-screen for RBBP9 inhibitor project, biochemical, fluorescence polarization | recombinant Fam108B, FP-Rh probe fluorescence polarization | inhibition, % at 9.51 µM | hit rate 0.33% among 300,000;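 active means inhibition above the screen mean inhibition plus 3 SD, computed separately per campaign, cut at about 18% in these data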;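 further: inhibitors lower polarization as less probe binds the enzyme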
Fam108b confirm: mouse Fam108b serine hydrolase inhibitors, confirmation, counter-screen for RBBP9 inhibitor project, biochemical, fluorescence polarization, triplicate; shares compounds with Fam108B counter; recombinant Fam108b, FP-Rh probe fluorescence polarization; inhibition, % at 9.51 µM; hit rate 44% among 930; AID 1978, 2009;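 active means inhibition above a limit from the primary screen, the mean over all compounds plus 3 SD, cut at about 19% in these data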;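 further: 0% = median of active Fam108b wells and 100% = catalytically dead S170A mutant; inhibitors free the probe so polarization falls as inhibition rises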
Fam108b ABPP HTS: inhibition of mouse Fam108b by HTS hits, late-stage follow-up, biochemical, gel-based ABPP, soluble recombinant form. shares compounds with Fam108B counter. fluorophosphonate probe. AID 588649, 2011. hit rate 44% among 260. inhibition, % at 20 µM; in the data active means inhibition above about 40%
LYPLA1 confirm: LYPLA1 inhibitors, retest, confirmation, counter-screen for PME1 inhibitor project, biochemical, fluorescence polarization, FP-Rh probe ABPP. shares compounds with LYPLA1 inh. recombinant LYPLA1. inhibition, % at 5.9 µM. hit rate 69% among 480. AID 2233, 2010;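 active means mean inhibition across replicates above the hit cutoff set in the primary screen, cut at about 15% in these data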;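 further: loss of FP-Rh probe labeling of LYPLA1 seen as lower polarization; 0% = LYPLA1 with DMSO and 100% = wells lacking LYPLA1 enzyme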
LYPLA2 confirm: LYPLA2 inhibitors, retest, confirmation, counter-screen for PME1 inhibitor project, biochemical, fluorescence polarization, FP-Rh probe ABPP | shares compounds with LYPLA2 inh | recombinant LYPLA2 | inhibition, % at 5.9 µM | AID 2232, 2010 | hit rate 72% among 1,100;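 active means mean inhibition across replicates above the hit cutoff set in the primary screen, cut at about 26% in these data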;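 further: blocked labeling of the enzyme by serine hydrolase FP-Rh probe lowers polarization; 0% = enzyme with DMSO and 100% = wells lacking LYPLA2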
PAD4 confirm: human PAD4 inhibitors, confirmation, biochemical, fluorescence polarization; hit rate 28% among 1,200; AID 488796, 2010; shares compounds with PAD4 inh; recombinant PAD4, RCA probe fluorescence polarization; inhibition, % at 6.36 µM;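 active means mean inhibition across replicates above the hit cutoff set by the earlier primary screen, cut at about 15% in these data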;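 further: inhibitors block active-site labeling by the probe so polarization falls; 0% = PAD4 with probe and DMSO and 100% = probe without PAD4 enzyme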
Numbers without * were called inactive; . = no result shown; ! = not confirmed by another sample. A selection: hits, their analogues and other compounds. The true share with any hit is near 1.3%.

SMILES	LYPLA1 inh	PME-1 inh	LYPLA2 inh	RBBP9 inhibitor	PAD4 inh	Fam108B counter	LYPLA1 confirm	LYPLA2 confirm	others
Cc1ccccc1N1C(=O)/C(=C/c2ccco2)C(=O)NC1=S	-15	17	47*	.	-11	77*	.	32*	Fam108b confirm=68*;Fam108b ABPP HTS=70*
CC(=O)c1cn(CCCOc2ccccc2)c2ccccc12	-1	1	3	-10	-6	2	.	.
C[n+]1c(-c2ccccc2)c2cc(N)ccc2c2ccc(N)cc21	89*	116*	116*	.	81*	104*	68*	76*	Fam108b confirm=70*;Fam108b ABPP HTS=40*;PAD4 confirm=74*
NS(=O)(=O)c1ccc(N=Nc2c(O)[nH]c(=S)[nH]c2=O)cc1	-1	-1	3	4	5	1	.	.
O=C(COc1ccc(Br)cc1)N1CCN(Cc2ccc3c(c2)OCO3)CC1	6	1	32*	.	5	-1	.	25
Cc1ccccc1NC(=O)Cc1nc(COC(=O)Cc2ccccc2)cs1	40*	18	47*	.	47*	.	-2	-4	PAD4 confirm=-8
O=[N+]([O-])c1ccc(N2CCCCCC2)c2nonc12	16*	-23	-21	.	-7	-7	24*	.
COc1ccc(/C=N/N=C(/N)N[N+](=O)[O-])c(OC)c1	2	-4	-2	-7	-3	-1	.	.
O=C1NC(=O)N(Cc2ccco2)C(=O)/C1=C/c1cccn1CCOc1ccccc1Cl	-4	51*	-5	-5	-7	5	.	.
O=[N+]([O-])c1ccc(NCc2ccccc2)c2nonc12	53*	56*	64*	11	2	21*	36*	50*	Fam108b confirm=38*;Fam108b ABPP HTS=0
CN(C)[C@@H]1C(=O)C(C(N)=O)=C(O)[C@@]2(O)C(=O)C3=C(O)c4c(O)ccc(Cl)c4[C@@](C)(O)C3C[C@@H]12 (stereo partly specified)	.	.	.	8	.	.	.	.
C/C(=N\NC(N)=O)c1c(O)n(C)c(=O)n(C)c1=O	-4	1	-3	-4	-2	-2	.	.
CCC(CO)Nc1ccc([N+](=O)[O-])c2cccnc12 (stereo unspecified)	3	-3	0	-12	-1	5	.	.
Cc1cc(C(=O)CS(=O)(=O)c2ccccc2)cc(C)c1OC(=O)N(C)C	-1	-2	2	-6	5	0	.	.
Cc1cc2c(C(F)(F)F)cc(=O)oc2c2c1NCCC2	0	-1	-6	-4	-3	2	.	.
O=C(COc1ccc(Cl)cc1)N1CCN(C/C=C/c2ccccc2)CC1	26*	1	70*	-5	6	1	24*	77*
O=c1cccc2n1CC1CC2CN(CC(O)CN2CC3CC(C2)c2cccc(=O)n2C3)C1 (stereo unspecified)	0	0	-4	.	-2	3	.	.
O=C(COc1ccc2ccccc2c1)N1CCN(CC2CC3C=CC2C3)CC1 (stereo unspecified)	20*	1	26*	-3	1	1	34*	25
CCCC(=O)N(C)C1=Nc2ccc(Cl)cc2C(c2ccccc2)=[N+]([O-])C1	1	-12	2	0	0	2	.	.
N/C(=N\N=C/c1ccc(-c2ccc(O)c(C(=O)O)c2)o1)N[N+](=O)[O-]	-4	-6	-7	-6	1	19*	.	.	Fam108b confirm=24*
CC(C)OCC(O)CN1CC2C[C@@H](C1)Cn1c2cccc1=O (stereo partly specified)	2	2	0	.	-1	3	.	.
O=c1cc(C(F)(F)F)c2cc3c4c(c2o1)CCCN4CCC3	18*	16	17	-16	35*	12	9	.	PAD4 confirm=38*
Cc1cc(Cl)ccc1C(=O)C1CCCN(C2CCSCC2)C1 (stereo unspecified)	-3	1	-4	-2	-4	-2	.	.
CN1CC[C@]2(c3cccc(O)c3)Cc3nc4ccccc4cc3C[C@H]2C1	.	.	.	-5	.	.	.	.
CCC(=O)c1cn(Cc2ccccc2C#N)c2ccccc12	-1	35*	2	-9	-2	-5	.	.
O=C(c1cn(Cc2ccccc2)c2ccccc12)C1CC1	-4	-6	-3	-5	-5	-4	.	.
CCCCCc1nc2c(c(=O)c3ccccc3n2C)c(=O)n1C1CCCCCC1	-2	-5	13	-12	-7	-2	.	.
CN(C)C1(c2nnnn2CCOC(=O)Nc2ccc(Cl)cc2)CCCCC1	3	37*	15	4	0	2	.	.
Cn1ncnc2c(=O)n(C)c(=O)nc1-2	77*	44*	96*	.	68*	78*	88*	96*	PAD4 confirm=66*
